From ChEMBL document CHEMBL1144781, “Identification of promiscuous small molecule activators in high-throughput enzyme activation screens” (J Med Chem, 2008)
Activity calls are given as the source filed them. No cut-off for these calls is given here.

Tests used:
Caspase-2 = molecular target: T1, Caspase-2 (Homo sapiens, UniProt P42575); experiment: Activation of procaspase 2 after 24 hrs
T1 sequence (P42575 whole entry): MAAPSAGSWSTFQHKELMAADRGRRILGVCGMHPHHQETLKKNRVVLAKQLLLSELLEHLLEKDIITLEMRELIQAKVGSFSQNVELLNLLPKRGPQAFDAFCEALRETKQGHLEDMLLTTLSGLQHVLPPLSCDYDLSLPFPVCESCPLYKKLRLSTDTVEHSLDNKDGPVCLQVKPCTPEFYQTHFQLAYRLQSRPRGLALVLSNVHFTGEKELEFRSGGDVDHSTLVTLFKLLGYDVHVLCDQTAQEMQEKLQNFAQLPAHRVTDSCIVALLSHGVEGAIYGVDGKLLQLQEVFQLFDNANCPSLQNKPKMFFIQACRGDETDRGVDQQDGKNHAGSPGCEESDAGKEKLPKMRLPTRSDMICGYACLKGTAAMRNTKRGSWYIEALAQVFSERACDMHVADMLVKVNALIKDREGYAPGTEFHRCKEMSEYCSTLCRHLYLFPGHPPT

[1] = Activation of procaspase 2 in presence of BSA
Caspase-3 (Homo sapiens) = molecular target: T2, Caspase-3 (Homo sapiens) (UniProt P42574); experiment: Activation of caspase 3 after 30 mins
T2 sequence (whole entry): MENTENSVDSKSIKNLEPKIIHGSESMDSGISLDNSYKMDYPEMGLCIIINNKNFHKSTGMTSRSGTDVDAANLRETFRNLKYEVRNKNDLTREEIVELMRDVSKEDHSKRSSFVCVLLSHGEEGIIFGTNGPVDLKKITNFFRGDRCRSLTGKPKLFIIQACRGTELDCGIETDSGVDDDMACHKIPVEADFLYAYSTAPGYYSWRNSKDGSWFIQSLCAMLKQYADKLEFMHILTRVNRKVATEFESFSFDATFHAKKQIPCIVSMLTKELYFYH

[2] = Activation of alkaline phosphatase after 30 mins
Caspase-2 (Homo sapiens) [3] = molecular target: T3, Caspase-2 (Homo sapiens) (UniProt P42575); experiment: Increase in procaspase 2 activity after 16 hrs in presence of surfactant CHAPS
T3 sequence (whole entry): T1 sequence (P42575 whole entry)
Summary of the method: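 Procaspase-2 was incubated with compound for 16 h in buffer containing CHAPS. Activity was then read by adding Ac-VDVAD-pNA substrate and monitoring absorbance at 405 nm.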

Caspase-2 (Homo sapiens) [4] = molecular target: T3, Caspase-2 (Homo sapiens); experiment: Increase in procaspase 2 activity after 30 mins in presence of surfactant CHAPS
Summary of the method: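 Procaspase-2 was preincubated with compound for a short time (30 min) in CHAPS-containing buffer. Ac-VDVAD-pNA cleavage was then followed by absorbance at 405 nm.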

EC50 (Caspase-2) [µM]	Activity (Caspase-3 (Homo sapiens))	SMILES	further results
66		CCCCCCCCCCNC(=O)CCC	
	Active	C[C@@H](CCC(=O)NCCC[N+](C)(C)CCCS(=O)(=O)[O-])[C@H]1CC[C@H]2[C@@H]3[C@H](O)C[C@@H]4C[C@H](O)CC[C@]4(C)[C@H]3C[C@H](O)[C@]12C	Activity [1]: inactive
25	Active	CC1CCCN(CC(O)COc2ccc(C34CC5CC(CC(C5)C3)C4)cc2)C1 (stereo unspecified)	
50		Cc1cc(NNC(=O)C(c2ccccc2)c2ccccc2)c2ccc(C)c(C)c2n1	
50	Active	NCCCNCCNCCCN	Activity [2]: Active
25	Active	CN(C)CCNC(=O)COc1ccc(C23CC4CC(CC(C4)C2)C3)cc1	Activity (Caspase-2 (Homo sapiens) [3]): Active; Activity (Caspase-2 (Homo sapiens) [4]): inactive
8.5	Active	NCCCNCCCCNCCCN [SPERMINE]	

SMILES	EC50 (Caspase-2) [µM]	Activity (Caspase-3 (Homo sapiens))	further results
CCCCCCCCCCCCCCCC[n+]1ccccc1	21		
